In ChEMBL document CHEMBL1921792, “Synthesis and anticonvulsant activity of trans- and cis-2-(2,6-dimethylphenoxy)-N-(2- or 4-hydroxycyclohexyl)acetamides and their amine analogs” (Bioorg Med Chem, 2011):

Columns and labels:
[1] = test system: Rattus norvegicus; experiment: Neurotoxicity in rat assessed as neurological deficit at 62.5 mg/kg, po after 24 hrs; type: toxicity, organism-based; parameters: dose 62.5 mg/kg, route oral; conditions: in vivo
Outline: (§1)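 Rats dosed orally with test agent suspended in 0.5% methylcellulose and observed for up to 24 h (time-to-peak-effect design). Neurological deficit was scored as ataxia with loss of placing response and muscle tone. Two rats per dose per time point; results given as number toxic/number tested.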

[2] = test system: Rattus norvegicus; experiment: Neurotoxicity in rat assessed as neurological deficit at 500 mg/kg, po after 1 hr; type: toxicity, organism-based; parameters: dose 500 mg/kg, route oral; conditions: in vivo
Outline: (§2)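 Rats given the compound, suspended in 0.5% methylcellulose, by the stated route and dose. Neurological deficit was recorded at the listed times as ataxia and loss of placing response and muscle tone. Reported as number of rats showing toxicity/number tested.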

[3] = test system: Mus musculus; experiment: Anticonvulsant activity in ip dosed mouse assessed as time to show peak effect of protection against maximal electric shock-induced seizures; type: functional
Outline: (§3)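 Time-to-peak-effect assay: MES protection read at 0.25–4 h after dosing. Mice ip (60–130 mg/kg), rats po (15 or 30 mg/kg) or ip (30 mg/kg). Groups of 4–8; result is protected/tested.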

[4] = test system: Rattus norvegicus; experiment: Neurotoxicity in rat assessed as neurological deficit at 62.5 mg/kg, po after 0.5 hrs; type: toxicity, organism-based; parameters: dose 62.5 mg/kg, route oral; conditions: in vivo; outline: as §1
[5] = test system: Rattus norvegicus; experiment: Neurotoxicity in rat assessed as neurological deficit at 30 mg/kg, po after 4 hrs by rotarod test; type: toxicity, organism-based; parameters: dose 30 mg/kg, route oral; conditions: in vivo; outline: as §2
[6] = test system: Mus musculus; experiment: Neurotoxicity in mouse assessed as inability to maintain equilibrium on rotarod at 100 mg/kg, ip after 4 hrs by rotarod test; type: toxicity, organism-based; parameters: dose 100 mg/kg, route intraperitoneal; conditions: in vivo
Outline: (§4)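 Drug given ip to mice as a suspension in 0.5% methylcellulose. At the stated time after dosing, each mouse was placed on a 1 inch knurled rod turning at 6 rpm. Neurotoxicity = inability to stay balanced at least 1 min in each of three trials. Scored as animals toxic/animals tested in small groups.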

[7] = test system: Mus musculus; experiment: Neurotoxicity in mouse assessed as inability to maintain equilibrium on rotarod at 130 mg/kg, ip after 1 hr by rotarod test; type: toxicity, organism-based; parameters: dose 130 mg/kg, route intraperitoneal; conditions: in vivo; outline: as §4
[8] = test system: Rattus norvegicus; experiment: Neurotoxicity in rat assessed as neurological deficit at 125 mg/kg, po after 24 hrs; type: toxicity, organism-based; parameters: dose 125 mg/kg, route oral; conditions: in vivo; outline: as §2
[9] = test system: Rattus norvegicus; experiment: Anticonvulsant activity in po dosed rat assessed as time to show peak effect of protection against maximal electric shock-induced seizures; type: functional; outline: as §3
[10] = test system: Rattus norvegicus; experiment: Neurotoxicity in rat assessed as neurological deficit at 250 mg/kg, po after 4 hrs; type: toxicity, organism-based; parameters: dose 250 mg/kg, route oral; conditions: in vivo; outline: as §2
[11] = test system: Mus musculus; experiment: Neurotoxicity in mouse assessed as inability to maintain equilibrium on rotarod at 30 mg/kg, ip after 0.5 hrs by rotarod test; type: toxicity, organism-based; parameters: dose 30 mg/kg, route intraperitoneal; conditions: in vivo; outline: as §4
[12] = test system: Rattus norvegicus; experiment: Neurotoxicity in rat assessed as neurological deficit at 125 mg/kg, po after 8 hrs; type: toxicity, organism-based; parameters: dose 125 mg/kg, route oral; conditions: in vivo; outline: as §2
[13] = test system: Rattus norvegicus; experiment: Neurotoxicity in rat assessed as neurological deficit at 500 mg/kg, po after 24 hrs; type: toxicity, organism-based; parameters: dose 500 mg/kg, route oral; conditions: in vivo; outline: as §2
[14] = test system: Mus musculus; experiment: Neurotoxicity in mouse assessed as inability to maintain equilibrium on rotarod at 130 mg/kg, ip after 0.25 hrs using rotarod test; type: toxicity, organism-based; parameters: dose 130 mg/kg, route intraperitoneal; conditions: in vivo; outline: as §4
[15] = test system: Rattus norvegicus; experiment: Neurotoxicity in rat assessed as neurological deficit at 62.5 mg/kg, po after 6 hrs; type: toxicity, organism-based; parameters: dose 62.5 mg/kg, route oral; conditions: in vivo; outline: as §1
[16] = test system: Rattus norvegicus; experiment: Neurotoxicity in rat assessed as neurological deficit at 500 mg/kg, po after 8 hrs; type: toxicity, organism-based; parameters: dose 500 mg/kg, route oral; conditions: in vivo; outline: as §1
[17] = test system: Mus musculus; experiment: Neurotoxicity in mouse assessed as inability to maintain equilibrium on rotarod at 30 mg/kg, ip after 4 hrs by rotarod test; type: toxicity, organism-based; parameters: dose 30 mg/kg, route intraperitoneal; conditions: in vivo; outline: as §4
[18] = test system: Rattus norvegicus; experiment: Neurotoxicity in rat assessed as neurological deficit at 125 mg/kg, po after 0.25 hrs; type: toxicity, organism-based; parameters: dose 125 mg/kg, route oral; conditions: in vivo; outline: as §2
[19] = test system: Rattus norvegicus; experiment: Neurotoxicity in rat assessed as neurological deficit at 250 mg/kg, po after 24 hrs; type: toxicity, organism-based; parameters: dose 250 mg/kg, route oral; conditions: in vivo; outline: as §2
[20] = test system: Rattus norvegicus; experiment: Neurotoxicity in rat assessed as neurological deficit at 500 mg/kg, po after 0.25 hrs; type: toxicity, organism-based; parameters: dose 500 mg/kg, route oral; conditions: in vivo; outline: as §2
[21] = test system: Rattus norvegicus; experiment: Neurotoxicity in rat assessed as neurological deficit at 62.5 mg/kg, po after 8 hrs; type: toxicity, organism-based; parameters: dose 62.5 mg/kg, route oral; conditions: in vivo; outline: as §1
[22] = test system: Rattus norvegicus; experiment: Neurotoxicity in rat assessed as neurological deficit at 250 mg/kg, po after 0.5 hrs; type: toxicity, organism-based; parameters: dose 250 mg/kg, route oral; conditions: in vivo; outline: as §2
[23] = test system: Mus musculus; experiment: Neurotoxicity in mouse assessed as inability to maintain equilibrium on rotarod at 300 mg/kg, ip after 4 hrs by rotarod test; type: toxicity, organism-based; parameters: dose 300 mg/kg, route intraperitoneal; conditions: in vivo; outline: as §4
[24] = test system: Rattus norvegicus; experiment: Neurotoxicity in rat assessed as neurological deficit at 250 mg/kg, po after 2 hrs; type: toxicity, organism-based; parameters: dose 250 mg/kg, route oral; conditions: in vivo; outline: as §2
[25] = test system: Rattus norvegicus; experiment: Neurotoxicity in rat assessed as neurological deficit at 125 mg/kg, po after 2 hrs; type: toxicity, organism-based; parameters: dose 125 mg/kg, route oral; conditions: in vivo; outline: as §2
[26] = test system: Rattus norvegicus; experiment: Neurotoxicity in rat assessed as neurological deficit at 30 mg/kg, po after 0.5 hrs […]; type: toxicity, organism-based; parameters: dose 30 mg/kg, route oral; conditions: in vivo; outline: as §2
[27] = test system: Rattus norvegicus; experiment: Neurotoxicity in rat assessed as neurological deficit at 500 mg/kg, po after 0.5 hrs; type: toxicity, organism-based; parameters: dose 500 mg/kg, route oral; conditions: in vivo; outline: as §2

Cc1cccc(C)c1OCC(=O)NC1CCCCC1O.Cl (racemic; 1)
Activity [1]: Non-toxic
Activity [2]: Non-toxic
Time [3]: 0.25 h
Activity [4]: Non-toxic
Activity [5]: Non-toxic
Activity [6]: Non-toxic
Activity [7]: Non-toxic
Activity [8]: Non-toxic
Time [9]: 0.25 h
Activity [10]: Non-toxic
Activity [11]: Non-toxic
Activity [12]: Non-toxic
Activity [13]: Non-toxic
Activity [14]: Toxic
Activity [15]: Non-toxic
Activity [16]: Non-toxic
Activity [17]: Non-toxic
Activity [18]: Non-toxic
Activity [19]: Non-toxic
Activity [20]: Non-toxic
Activity [21]: Non-toxic
Activity [22]: Non-toxic
Activity [23]: Non-toxic
Activity [24]: Non-toxic
Activity [25]: Non-toxic
Activity [26]: Non-toxic
Activity [27]: Non-toxic
